# Assay outcomes (PubChem)
# A selection: hits, their analogues and other compounds. The true share with any hit is near 1.1%.
# TNAP act hiacc: activators of human TNAP at high phosphate acceptor concentration; P05186; purified TNAP, CDP-star luminescence, 1 M DEA, 30 min; hits give high values; 0 = EDTA background, 1 = DMSO-only activity; activation factor at 20 µM; 200,000 tested, under 10 active; AID 1136;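 active means activation factor at least 2 at 20 µM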
#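 Control set: EDTA negative control, DMSO positive control / Assay system: human TNAP / Quantity: TNAP 1/800 final / Evaluation: TNAP activation factor scaled between EDTA and DMSO control wells / Measured by: luminescent substrate turnover signal / Compound dosing: one dose, 20 µM / Times: 30 min enzyme reaction at room temperature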
# S1P4 antag: human S1P4 receptor antagonism; AID 1510; S1P4-expressing cells, antagonist mode, reporter read-out; 0.26% of 220,000 active; O95977; inhibition, % at 4.98 µM; in the data active means inhibition above about 29%;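 further: 0% = wells stimulated with agonist and 100% = vehicle wells without agonist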
# Target sequence (O95977 whole entry, looked up): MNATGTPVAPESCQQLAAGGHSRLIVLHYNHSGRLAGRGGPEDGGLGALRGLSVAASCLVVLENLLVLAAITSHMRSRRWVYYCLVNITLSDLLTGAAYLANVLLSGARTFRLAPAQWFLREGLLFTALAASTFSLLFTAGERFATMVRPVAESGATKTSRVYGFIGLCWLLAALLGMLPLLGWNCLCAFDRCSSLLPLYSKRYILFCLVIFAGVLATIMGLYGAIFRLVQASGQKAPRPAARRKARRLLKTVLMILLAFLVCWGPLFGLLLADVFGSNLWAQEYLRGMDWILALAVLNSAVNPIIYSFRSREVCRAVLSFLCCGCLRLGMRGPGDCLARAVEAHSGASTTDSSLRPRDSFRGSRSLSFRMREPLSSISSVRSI
# TNAP inh noacc: TNAP (human) inhibition, acceptor-free conditions; P05186; purified TNAP, CDP-star luminescence, 30 min; inhibition, % at 20 µM; 0.26% of 200,000 active;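 active means tissue-nonspecific alkaline phosphatase inhibition above about 50% at 20 µM in the single-dose screen, limit read from the data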;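 further: 0% = DMSO negative control and 100% = EDTA positive control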
# TNAP inh hiacc: TNAP (human) inhibition, high acceptor; P05186; purified TNAP, CDP-star luminescence, 1 M DEA; inhibition, % at 20 µM; 0.03% of 200,000 active;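 active means over 50% inhibition of tissue-nonspecific alkaline phosphatase at 20 µM in the single-dose screen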;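 further: plate controls were DMSO wells for no effect and EDTA-quenched wells as full inhibition for full effect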
# S1P4 agonist: agonists of human S1P4 receptor; O95977; S1P4-expressing cell line, agonist reporter assay; activation, % at 4.98 µM; 0.35% of 220,000 active; in the data active means activation above about 11%;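 further: 0% = DMSO vehicle and 100% = reference agonist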
# S1P3 antag: S1P3 (human) receptor antagonism; inhibition, % at 4.98 µM; CHO S1P3 NFAT-BLA reporter, FRET fluorescence, antagonist mode; Q99500; 0.27% of 170,000 active;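 active means inhibition above the plate cutoff, the mean inhibition of test wells on that plate plus 3 SD, cut at about 28% in these data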;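 further: cells challenged with S1P at its EC80 of 0.8 µM; blue over green emission ratio from cleaved BLA substrate after 4 h stimulation; 0% = S1P-stimulated wells and 100% = unstimulated DMSO-only wells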
# The depositor's hits bear a star; · = no result given.
SMILES,TNAP act hiacc,S1P4 antag,TNAP inh noacc,TNAP inh hiacc,S1P4 agonist,S1P3 antag
Cc1n[nH]c(C)c1S(=O)(=O)N1CCOCC1,1,3,57*,2,1,-22
COc1ccc(-c2nc(-c3ccccn3)ncc2S(C)(=O)=O)cc1,1,10,0,-4,1,-2
O=C(C1=NN(c2ccccc2)C2C(=O)N(c3cccc(Cl)c3)C(=O)C12)c1ccccc1 (configuration not stated),0.9,3,4,8,-3,28*
Cc1nn(-c2ccccc2)c(C)c1/C=N/NC(=O)c1cc(-c2ccccc2)n[nH]1,0.8,-7,98*,22,0,·
NS(=O)(=O)c1cccc(NC(=O)CSc2nc3ccc(Cl)cc3[nH]2)c1,0.9,-20,67*,9,1,-8
S=c1[nH]nc(-c2ccco2)n1/N=C/c1ccc(Cl)cc1,1,0,54*,1,-1,5
COc1ccc(-c2csc(N(CCc3ccc(OC)c(OC)c3)C(=O)COc3ccccc3)n2)cc1,1,-12,-7,-2,0,·
CC(C)Cn1c(-c2ccccc2F)n[nH]c1=S,1.1,-19,52*,-10,4,8
COc1nc(NCCN2CCOCC2)nc(Nc2ccccc2)n1,1,-17,-3,-3,-2,-12
NS(=O)(=O)c1ccc(NC(=O)CSc2ncccn2)cc1,·,7,·,·,-3,-6
Cc1ccc(O)c(C(CC(=O)NC(C)C)c2ccccc2)c1 (configuration not stated),1,-3,-6,0,1,1
CCOc1cc(/C=C2/COc3ccccc3C2=O)ccc1OCC(=O)N(C)C,1,37*,-12,-3,-5,3
COc1ccc(C(=O)NCc2ccc(C(=O)NCC(OC)OC)cc2)cc1OC,1.1,-12,-9,-5,0,-13
O=c1cc(-c2cccc3ccccc23)[nH][nH]1,0.5,0,69*,48,-1,-12
CC(=O)n1nc(-c2cccnc2)nc1NCc1cccs1,1.1,-8,57*,-6,1,-9
Cc1nc(-c2cccnc2)sc1C(=O)Nc1ccc(C(F)(F)F)cc1,1,-19,14,-3,1,·
NC(=O)c1sc2nccc(Nc3ccccc3)c2c1N,1,-6,-3,-4,0,72*
O=C(N/N=C/c1cccc([N+](=O)[O-])c1)C1COc2ccccc2O1 (configuration not stated),1,-3,-4,0,-2,-9
Cc1c(CCOC(=O)C23CC4CC(CC(C4)C2)C3)sc[n+]1CC#N,1,7,57*,-2,0,-7
COc1c(O)c(O)c2oc(-c3ccccc3)cc(=O)c2c1OC,1,6,4,4,1,-3
COc1ccc(OC)c(NC(=O)c2nc(-c3ccccc3)oc2C)c1,1,-6,1,0,1,9
COc1ccc(-c2cc(=O)[nH][nH]2)cc1,1,-1,-14,-4,6,·
CCc1c(C(=O)Nc2cc(C)ccc2OC)[nH]c(C)c1C(C)=O,1,-11,-2,0,0,58*
N#Cc1c(NC(=O)CSc2nnc(-c3ccccc3O)n2-c2ccccc2)sc2c1CCCC2,1,-1,-2,-2,0,-18
CCn1cc(C(=O)N2CCn3c(nc4ccccc43)C2)c(=O)c2ccc(C)nc21,1,-22,-3,3,-2,68*
Cn1c(CC(=O)c2ccc(Br)cc2)[n+](C)c2ccccc21,1,-11,-3,-2,3,10
COc1cccc2c1C(CO)N1C(C#N)C3CC(C(=O)O)C(C1C2)N3C (configuration not stated),·,94*,·,·,0,27
CC1(C)CC(=O)C/C(=N/NC(=O)c2ccc(-c3ccccc3)cc2)C1,1,1,-22,-2,1,-3
CSC1=NCCN1C(=O)c1ccc(S(=O)(=O)N2CCCCC2)cc1,1,-6,-6,-1,166*,4
